This note sets out measurements from ChEMBL document CHEMBL3352770, “Click chemistry inspired synthesis and bioevaluation of novel triazolyl derivatives of osthol as potent cytotoxic agents” (Eur J Med Chem, 2014).

The nature of assay [1]: Cytotoxicity against human NCI-H322 cells after 24 hrs by MTT assay. In kind it is functional, cell-based. As to conditions: NCI-H322, 24 h. An outline of the steps:
(§1)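 Cells kept in DMEM with 10% foetal calf serum, penicillin and streptomycin, at 37 °C under 5% CO2. For assays serum lowered to 3%. Cells treated with test material at 0.04–60 µM for 24 h, then MTT (250 µg/mL) for 3 h. Formazan OD read at 570 nm. IC50 by non-linear regression, mean of triplicates. BEZ-235 as positive control.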

The subject of the next assay is A-431. Description: Cytotoxicity against human A431 cells after 24 hrs by MTT assay. The assay is classed as functional, cell-based. To be noted: A-431, 24 h. An outline of the steps: as §1
In general terms: Tetrazolium dyes change colour on reduction, which living cells bring about.

A short description of assay [2]: Cytotoxicity against human HCT116 cells after 24 hrs by MTT assay. As to conditions: HCT-116, 24 h. The assay is classed as functional, cell-based. An outline of the steps:
as §1

Another assay has as its system A549. Description: Cytotoxicity against human A549 cells after 24 hrs by MTT assay. In kind it is functional, cell-based. To be noted: A549, 24 h. An outline of the steps:
as §1

Assay [3] in a line: Cytotoxicity against human PC3 cells after 24 hrs by MTT assay. The assay is classed as functional, cell-based. As to conditions: PC-3, 24 h. The method, boiled down: as §1
In another assay the test system is T47D. Description: Cytotoxicity against human T47D cells after 24 hrs by MTT assay. In kind it is functional, cell-based. An outline of the steps: as §1
Assay [4] relates to COLO 205. Description: Cytotoxicity against human COLO205 cells after 24 hrs by MTT assay. The assay is classed as functional, cell-based. As to conditions: COLO 205, 24 h. An outline of the steps:
as §1

Assay [5] deals with COLO 205. Description: Induction of cell cycle arrest in human COLO205 cells assessed as accumulation at G1 phase at 1 uM after 48 hrs by propidium iodide staining based flow cytometry (reference value: 45.7%). In kind it is functional.
In assay [6] the test system is COLO 205. In words: Induction of mitochondrial membrane potential loss in human COLO205 cells at 1 uM after 48 hrs by Rh-123 staining based flow cytometry (reference value: 12.4%). The assay is classed as functional.
Assay [7] deals with COLO 205. Description: Induction of apoptosis in human COLO205 cells assessed as accumulation at subG1 phase at 1 uM after 48 hrs by propidium iodide staining based flow cytometry (reference value: 12%). In kind it is functional. On the technique in general: Flow cytometry measures light scatter and fluorescence of single cells or particles in a stream.
Assay [8] has as its system COLO 205. Description: Induction of cell cycle arrest in human COLO205 cells assessed as accumulation at S phase at 1 uM after 48 hrs by propidium iodide staining based flow cytometry (reference value: 13.8%). The assay is classed as functional.
For assay [9], the system named is COLO 205. In words: Induction of cell cycle arrest in human COLO205 cells assessed as accumulation at G2 phase at 1 uM after 48 hrs by propidium iodide staining based flow cytometry (reference value: 13.2%). In kind it is functional.

The structures appear in SMILES notation. pIC50: −log10 of the molar value. Bounds are passed on as bounds.

Regarding `COc1ccc(/C=C\C(=O)O)c(OCc2cn(-c3ccccc3I)nn2)c1CC=C(C)C`, the negative-log IC50 (pIC50) – broadly, the negative decadic logarithm of the IC50, by convention in mol/L – in [1] was 4.37; in the assay with A-431, 4.49; in assay [2], 4.64; in the assay with A549 it was 5.66.

`COc1ccc(/C=C\C(=O)O)c(OCc2cn(-c3ccccc3)nn2)c1CC=C(C)C`: the pIC50 in [3] is 4.46; in assay [1] it was 4.53; in the assay with A-431, 4.67; with T47D, 4.47; in the assay on COLO 205 [4] it was 4.49; in assay [2], 4.59. In addition, the pIC50 with A549 is 4.39.

As to `COc1ccc(/C=C\C(=O)O)c(OCc2cn(-c3ccc(C#N)cc3)nn2)c1CC=C(C)C`, the pIC50 in [1] was 4.73; in the assay on A-431, 4.64; in the assay with T47D it was 4.99; in the assay on COLO 205 [4], 4.49; in assay [2], 4.68; in the assay on A549 it was 4.37.

Turning to `COc1ccc(/C=C\C(=O)O)c(OCc2cn(-c3ccc(CO)cc3)nn2)c1CC=C(C)C`, the pIC50 in assay [3] was 4.55; in [1] it was 4.57; in the assay with A-431, 4.79; in the assay with T47D it was 4.40; in the assay on COLO 205 [4], 4.71; in assay [2] it was 4.50.

Turning to `COc1ccc(/C=C\C(=O)O)c(OCc2cn(-c3ccc(NC(=O)c4ccccc4)cc3)nn2)c1CC=C(C)C`, the pIC50 in assay [1] was 4.76; in the assay with A-431, 4.67; in the assay with T47D, 4.63; with COLO 205 [4] it was 4.69; in assay [2] it was 4.79; in the assay with A549, 4.37.

With `COc1ccc(/C=C\C(=O)O)c(OCc2cn(-c3cccc(C#N)c3)nn2)c1CC=C(C)C`, the pIC50 in assay [3] was 4.34; in assay [1] it was 4.58; with A-431, 4.64; in the assay on T47D it was 4.72; in the assay on COLO 205 [4], 4.57; in assay [2], 4.45.

On to `COc1ccc(/C=C\C(=O)O)c(OCc2cn(-c3cccc([N+](=O)[O-])c3)nn2)c1CC=C(C)C`, for which the pIC50 was 4.38 in [3]; 4.36 in assay [1]; 4.74 in the assay on A-431; 4.81 in the assay with T47D; 5.16 in the assay on COLO 205 [4]; 4.56 in [2].

`COc1ccc(/C=C\C(=O)O)c(OCc2cn(P(=O)(Oc3ccccc3)Oc3ccccc3)nn2)c1CC=C(C)C`: the pIC50 in assay [3] was 4.44; in the assay on A-431 it was 4.36; in the assay with T47D, 4.51; in assay [2], 4.45.

For the molecule `COc1ccc(/C=C\C(=O)O)c(OCc2cn(-c3ccc4c(c3)OCO4)nn2)c1CC=C(C)C`, the pIC50 in assay [3] is 4.49; in [1] it was 4.64; with A-431, 4.64; with T47D, 4.88; in assay [2], 4.69; in the assay with A549, 4.71.

On to `COc1ccc(/C=C\C(=O)O)c(OCc2cn(-c3ccccc3F)nn2)c1CC=C(C)C`, for which the pIC50 in assay [3] is 4.62; in assay [1] it was 4.34; in the assay with A-431, 4.91; with T47D, 4.96; in the assay with COLO 205 [4], 4.84.

On to `COc1ccc2ccc(=O)oc2c1CC=C(C)C` [OSTHOLE], for which the pIC50 is 4.61 in assay [3]; 4.51 in assay [1]; 4.63 in the assay with A-431; 4.37 in the assay on T47D; < 4.22 in the assay on COLO 205 [4]; 4.52 in [2]. The molecule also showed a pIC50 with A549 of 4.34.

Turning to `COc1cccc(-n2cc(COc3c(/C=C\C(=O)O)ccc(OC)c3CC=C(C)C)nn2)c1`, the pIC50 in [1] is 4.60; in the assay on A-431 it was 4.63; with T47D, 4.69; in assay [2] it was 4.67; in the assay on A549, 4.37.

`COc1ccc(/C=C\C(=O)O)c(OCc2cn(-c3ccccc3C#N)nn2)c1CC=C(C)C`: the pIC50 in [1] was 4.84; with A-431, 4.99; with T47D it was 5.06; in the assay with COLO 205 [4] it was 5.49; in [2] it was 4.42; in the assay on A549, 4.41.

As for `CC[C@@]1(O)C(=O)OCc2c1cc1n(c2=O)Cc2cc3ccccc3nc2-1` [CAMPTOTHECIN], the Activity in the assay on COLO 205 [5] is 11%; with COLO 205 [6], 30.8%; in the assay on COLO 205 [7] it was 69.4%; in the assay with COLO 205 [8], 4.9%; in the assay on COLO 205 [9] it was 2.2%.

As for `COc1ccc(/C=C\C(=O)O)c(OCc2cn(-c3ccccc3C(=O)N3CCC(O)C3)nn2)c1CC=C(C)C` (stereo not given), the pIC50 was 4.44 in assay [3]; 4.50 in the assay with A-431; 4.87 with T47D; 4.60 with COLO 205 [4]; 4.49 in assay [2].

In the case of `COc1ccc(-n2cc(COc3c(/C=C\C(=O)O)ccc(OC)c3CC=C(C)C)nn2)cc1`, the results for the negative-log IC50 (pIC50) (in [2]; with A549) were 5.06 and 4.99, respectively.

As to `COc1ccc(/C=C\C(=O)O)c(OCc2cn(CC(O)c3ccccc3)nn2)c1CC=C(C)C` (stereo not given), the pIC50 in [3] was 4.85; in assay [1] it was 4.45; in the assay on T47D it was 4.76; with COLO 205 [4], 4.37; in [2], 4.34.

As to `COc1ccccc1-n1cc(COc2c(/C=C\C(=O)O)ccc(OC)c2CC=C(C)C)nn1`, the negative logarithm of the IC50 (pIC50) in assay [1] is 4.38; in the assay with A-431, 4.49; in the assay with COLO 205 [4], 4.91; in [2], 4.49; in the assay with A549, 4.37.

As for `COc1ccc(/C=C\C(=O)O)c(OCc2cn(-c3nc4ccccc4s3)nn2)c1CC=C(C)C`, the negative-log IC50 (pIC50) in assay [1] was 4.64; in the assay with A-431, 4.68; in the assay on T47D it was 4.76; in the assay on COLO 205 [4], 4.69; in assay [2], 4.79; with A549, 4.38.

For `COc1ccc(/C=C\C(=O)O)c(OCc2cn(-c3cccnc3Cl)nn2)c1CC=C(C)C`, the negative logarithm of the IC50 (pIC50) in assay [1] is 4.37; in the assay on A-431 it was 4.49; in assay [2] it was 4.64; with A549, 5.25.

For the molecule `COc1ccc(/C=C\C(=O)O)c(OCc2cn(-c3ccc(NC(C)=O)cc3)nn2)c1CC=C(C)C`, the pIC50 is 4.34 in assay [1], 4.63 with A-431, 4.76 in the assay on T47D and 4.65 in the assay with COLO 205 [4].

As for `Cn1c(=O)n(-c2ccc(C(C)(C)C#N)cc2)c2c3cc(-c4cnc5ccccc5c4)ccc3ncc21` [DACTOLISIB], the pIC50 was 4.91 in assay [3]; 4.99 in assay [1]; 4.90 in the assay on A-431; 4.95 in the assay with T47D; 7.36 in assay [2].
